In ChEMBL document CHEMBL4387702, “Design and synthesis novel di-carbonyl analogs of curcumin (DACs) act as potent anti-inflammatory agents against LPS-induced acute lung injury (ALI)” (Eur J Med Chem, 2019):
Activity calls are given as the source filed them. No cut-off for these calls is given here.

What was measured:
Mus musculus [1] = test: Antiinflammatory activity in C57BL/6 mouse model of LPS-induced acute lung injury assessed as reduction of LY-6G neutrophil level in lung tissue at 10 mg/kg, ip administered daily for one week prior to LPS challenge and measured after 6 hrs by hematoxylin staining-based immunohistochemistry method; type: functional, organism-based
In short: (§1)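 Lungs came from C57BL/6 mice dosed at 10 mg/kg i.p. daily for one week, then given intratracheal LPS 5 mg/kg and harvested at 6 h. Tissue was paraffin-embedded and cut into 5 µm sections. Antigen retrieval used microwaving in 0.01 mol/L citrate (pH 6.0), then 3% H2O2 in methanol for 30 min. Sections took LY-6G or F4/80 primary antibody overnight at 4 °C, secondary at 1:200, DAB development and hematoxylin counterstain.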

Mus musculus [2] = test: Antiinflammatory activity in C57BL/6 mouse model of LPS-induced acute lung injury assessed as reduction of F4/80 macrophage level in lung tissue at 10 mg/kg, ip administered daily for one week prior to LPS challenge measured after 6 hrs by hematoxylin staining-based immunohistochemistry method; type: functional, organism-based; in short: as §1
Mus musculus [3] = test: Antiinflammatory activity in C57BL/6 mouse model of LPS-induced acute lung injury assessed as reduction in IL-6 mRNA expression in lung tissue at 10 mg/kg, ip administered daily for one week prior to LPS challenge and measured after 6 hrs by TRIZOL reagent-based RT-qPCR analysis; type: functional, organism-based
In short: (§2)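 Mouse ALI model with eight C57BL/6 mice per group. Compound was given at 10 mg/kg i.p. daily for one week; controls received 0.9% saline. LPS was instilled intratracheally at 5 mg/kg. Mice were euthanized with chloral hydrate 6 h later and lungs collected. Lung mRNA for each target was quantified by real-time qPCR.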

Mus musculus [4] = test: Antiinflammatory activity in C57BL/6 mouse model of LPS-induced acute lung injury assessed as reduction in IL1beta mRNA expression in lung tissue at 10 mg/kg, ip administered daily for one week prior to LPS challenge and measured after 6 hrs by TRIZOL reagent-based RT-qPCR analysis; type: functional, organism-based; in short: as §2
RAW264.7 [5] = test: Inhibition of MAPK/NFkappaB in ICR mouse RAW264.7 cells assessed as reduction in LPS-induced IL6 production at 10 uM pretreated for 0.5 hrs followed by LPS challenge and measured after 24 hrs by ELISA relative to control; type: cell-based
RAW264.7 [6] = test: Inhibition of MAPK/NFkappaB signaling in ICR mouse RAW264.7 cells assessed as reduction in LPS-induced TNF-alpha mRNA expression pretreated for 0.5 hrs followed by LPS challenge and measured after 40 mins by TRIZOL reagent-based RT-qPCR analysis; type: cell-based
In short: (§3)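 RAW 264.7 cells were pretreated with compound for 0.5 h and then activated with LPS. Values were normalized to actin and expressed relative to the LPS group.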

Mus musculus [7] = test: Antiinflammatory activity in C57BL/6 mouse model of LPS-induced acute lung injury assessed as reduction in TNF-alpha mRNA expression in lung tissue at 10 mg/kg, ip administered daily for one week prior to LPS challenge and measured after 6 hrs by TRIZOL reagent-based RT-qPCR analysis; type: functional, organism-based; in short: as §2
RAW264.7 [8] = test: Inhibition of LPS-induced ERK phosphorylation in ICR mouse RAW264.7 cells at 10 uM preincubated for 0.5 hrs followed by LPS challenge and measured after 30 mins by immunoblotting analysis; type: cell-based
In short: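 RAW 264.7 cells were pretreated with compound for 0.5 h and then stimulated with LPS for 30 min. Lysates were resolved on 10% or 12% SDS-PAGE and transferred to nitrocellulose. Membranes were blocked in TBS (pH 7.6) with 0.05% Tween 20 and 5% milk. Blots were probed for p-p38, p38, p-ERK, ERK, IκBα and GAPDH, detected with HRP secondaries and ECL.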

Mus musculus [9] = test: Antiinflammatory activity in C57BL/6 mouse model of LPS-induced acute lung injury assessed as reduction in IL-6 production in serum at 10 mg/kg, ip administered daily for one week prior to LPS challenge and measured after 6 hrs by ELISA; type: functional, organism-based
In short: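 In C57BL/6 mice (eight per group), compound was dosed at 10 mg/kg i.p. once daily for a week, with a 0.9% saline vehicle control. LPS 5 mg/kg was given intratracheally and animals were euthanized with chloral hydrate after 6 h. TNF-α and IL-6 in serum and BALF were measured by ELISA. Data are mean ± SEM, n = 6.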

Mus musculus [10] = test: Antiinflammatory activity in C57BL/6 mouse model of LPS-induced acute lung injury assessed as reduction in lung wet/dry ratio at 10 mg/kg, ip administered daily for one week prior to LPS challenge and measured after 6 hrs; type: functional, organism-based
In short: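 C57BL/6 mice (eight per group) received 10 mg/kg i.p. daily for one week; vehicle was 0.9% saline. They were then challenged with intratracheal LPS at 5 mg/kg and sacrificed 6 h later. Endpoints were lung wet/dry weight ratio and total and neutrophil cell counts in BALF, reported as mean ± SEM, n = 6.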

[11] = Inhibition of MAPK/NFkappaB in ICR mouse RAW264.7 cells assessed as reduction in LPS-induced IL6 production pretreated for 0.5 hrs followed by LPS challenge and measured after 24 hrs by ELISA; type: cell-based
Mus musculus [12] = test: Antiinflammatory activity in C57BL/6 mouse model of LPS-induced acute lung injury assessed as reduction in VCAM1 mRNA expression in lung tissue at 10 mg/kg, ip administered daily for one week prior to LPS challenge and measured after 6 hrs by TRIZOL reagent-based RT-qPCR analysis; type: functional, organism-based; in short: as §2
RAW264.7 [13] = test: Inhibition of MAPK/NFkappaB signaling in ICR mouse RAW264.7 cells assessed as reduction in LPS-induced VCAM1 mRNA expression pretreated for 0.5 hrs followed by LPS challenge and measured after 40 mins by TRIZOL reagent-based RT-qPCR analysis; type: cell-based; in short: as §3
[14] = Apparent volume of distribution during terminal phase in Sprague-Dawley rat at 50 mg/kg, po by UHPLC-MS/MS analysis; type: ADME, organism-based; conditions: in vivo
In short: (§4)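 Male Sprague-Dawley rats (250 ± 20 g) fasted overnight with free access to water, n = 5 per route. Intravenous dose was 5 mg/kg; the intragastric dose is printed as 20 mg/kg in the methods and 50 mg/kg in the table. Tail blood was taken at 0.083, 0.25, 0.5, 1, 2, 4, 6, 9, 12 and 24 h. Samples were centrifuged (12000 rpm, 10 min), deproteinized with 2 volumes of acetonitrile, re-centrifuged and quantified by UHPLC-MS/MS.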

[15] = Cmax in Sprague-Dawley rat at 50 mg/kg, po by UHPLC-MS/MS analysis; type: ADME, organism-based; design: dose 50 mg/kg, route oral; conditions: in vivo; in short: as §4
[16] = MRT (0 to t) in Sprague-Dawley rat at 50 mg/kg, po by UHPLC-MS/MS analysis; type: ADME, organism-based; conditions: in vivo; in short: as §4
[17] = MRT (0 to infinity) in Sprague-Dawley rat at 50 mg/kg, po by UHPLC-MS/MS analysis; type: ADME, organism-based; conditions: in vivo; in short: as §4
[18] = Apparent clearance during terminal phase in Sprague-Dawley rat at 5 mg/kg, iv by UHPLC-MS/MS analysis; type: ADME, organism-based; conditions: in vivo; in short: as §4
[19] = MRT (0 to infinity) in Sprague-Dawley rat at 5 mg/kg, iv by UHPLC-MS/MS analysis; type: ADME, organism-based; conditions: in vivo; in short: as §4
[20] = AUC (0 to t) in Sprague-Dawley rat at 50 mg/kg, po by UHPLC-MS/MS analysis; type: ADME, organism-based; conditions: in vivo; in short: as §4

IC50 [11] | Vz/F [14] | Cmax [15] | MRT last [16] | MRT inf [17] | CLz/F [18] | MRT [19] | AUC(0-t) [20] | SMILES | Activity (Mus musculus [1]) | Activity (Mus musculus [2]) | Activity (Mus musculus [3]) | Activity (Mus musculus [4]) | inhibition (RAW264.7 [5]) | inhibition (RAW264.7 [6]) | Activity (Mus musculus [7]) | inhibition (RAW264.7 [8]) | Activity (Mus musculus [9]) | Activity (Mus musculus [10]) | Activity (Mus musculus [12]) | inhibition (RAW264.7 [13])
3.68 µM | – | – | – | – | – | – | – | COc1cc(/C=C/C(=O)N2CCC/C(=C\c3cc(OC)c(OC)c(OC)c3)C2=O)ccc1O | Active | Active | Active | Active | 99.3 to 99.7% | Active | Active | Active | Active | Active | Active | Active
2.4 µM | 827.1 L/kg | 113 ng/mL | 7.8 h | 12.3 h | 404.4 L/h/kg | 19.9 h | 231 ng·h/mL | COc1cc(/C=C/C(=O)N2CCC/C(=C\c3cc(OC)c(OC)c(OC)c3)C2=O)ccc1OC(C)=O | Active | Active | Active | Active | 99.3 to 99.7% | Active | Active | Active | Active | – | Active | Active
